Here are results for 23 sequences from the EternaBench riboswitch data.

In the series the test system is MS2 coat protein. Description: apparent Kd, MS2 coat protein; higher = weaker binding; RNA-MaP array. Summed up:
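Fluorescently labeled MS2 coat protein, from 1.5 nM to 3 μM, was incubated at room temperature with designed RNAs transcribed on an Illumina sequencing chip from sequenced DNA templates. Times ran from 0.8–1.5 h at the lowest concentrations to 10–20 min at the highest, in Tris-HCl pH 7.5 buffer with KCl, MgCl2, BSA, DTT, tRNA and Tween20, with or without input ligand. Each apparent Kd is the median of per-cluster binding-curve fits, and designs with fewer than 10 measured clusters were excluded.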

[1] abbreviates: designed as: ON switch for flavin mononucleotide, no ligand.
The mark [2] stands for this setting: ligand present: flavin mononucleotide, designed as: ON switch for flavin mononucleotide.
[3] abbreviates: designed as: OFF switch for flavin mononucleotide, no ligand.
The mark [4] stands for this setting: ligand present: flavin mononucleotide, designed as: OFF switch for flavin mononucleotide.
Setting [5] is: designed as: ON switch for tryptophan, no ligand.
[6] abbreviates: ligand present: tryptophan, designed as: ON switch for tryptophan.

With “AGAAGGGACGAGAAGGUACGAUCGAGUAAACUAUGAUAUGGGCACAUGAGGAUCACCCAUGUAUGUAAGGAUAUCGCAUCUCCA”, the “apparent Kd” value is, setting by setting: under setting [1], 50.5 nM; under setting [2], 41.1 nM. Regarding “GACUACAUAGUCAGGAUAUGUGAUUAAUAAUAUCAACAGAAGGGACAUGAGGAUCACCCAUGUGUGCGAGUGGA”, the “apparent Kd” value amounted to 14.5 nM under setting [3] and 33.2 nM under setting [4]. For “UUCAUUUUCUAGGAUAUGUACCAGAAAAUAGUUACAGAAGGAGAGACAUGAGGAUCACCCAUGUUGGCAACAGC” the same measures were 10.7 nM and 11.6 nM.

On to “GCAAUUUGACGAGGAUAUGGUCUAUUUUUUUACCCAGAAGGCGUCGCCCACAUGAGGAUCACCCAUGUUCAUGGAUAGGAAAUA”, for which the “apparent Kd” value under setting [3] was 11.9 nM. Consider “UAGUAUGGCACAGGAUAUACAAUUAAUAUGCGGGUAGAAGGGUGGUAUCGACAUGAGGAUCACCCAUGUUAGGAAGAAACACAC”, for which the “apparent Kd” value reads like this: under setting [1], 134 nM; under setting [2], 78.2 nM. On to “GUGAACGUCAAAGGAUAUGUCGGAACUGCUAGAACAGAAGGUUGGGAAUCGGAUUGGUUGCACAUGAGGAUCACCCAUGUUGAG”, for which the “apparent Kd” value amounted to 443 nM under setting [1] and 264 nM under setting [2]. “GCAGGACAUGAGGAUCACCCAUGUGAUACUAUGACAGGAUAUGAUUGAAAACUUACUAGAACAGAAGGGUCGUGUA”: the “apparent Kd” value under setting [1] amounted to 94.3 nM and the “apparent Kd” value under setting [2] stood at 34.5 nM. Consider “AUAUCUUCCACGGCCGCCACUGAAUGGUGCCCAAGGUCGAUCGCAGACAUGAGGAUCACCCAUGUCAGGACCGGGUGGUACUACG”, for which the “apparent Kd” value is, setting by setting: (designed as: OFF switch for tryptophan, no ligand) 14.7 nM; (ligand present: tryptophan, designed as: OFF switch for tryptophan) 33 nM. In the case of “UCCAUACGGUAGGAUAUAUGUACCCAGAAGGGCAUAGAAGGACCCACAUGAGGAUCACCCAUGUUCCUUUGGUG”, the “apparent Kd” value by setting is: under setting [3], 24.4 nM; under setting [4], 30.5 nM. For “UAAUCCAACUCGUAAUGACAUGAGGAUCACCCAUGUGAGCGUGAGGAUAUUGUAAGCUAGGAGGUCAAGAAGGCACGCCAGGAG” the same measures were 9.1 nM and 10 nM.

In the case of “AGAACCCAGUAAGGAUAUGAUGAGUCUAUACAACAUGAGGAUCACCCAUGUCCGAGGAAACUAGAUCAGAAGGUACAAGAAAAG”, the “apparent Kd” value under setting [1] came to 73.8 nM and the “apparent Kd” value under setting [2] amounted to 17.6 nM. In the case of “CGAACUAGCUAGAAGGAACAGGCGACUAAAGUGUUAGGAUAUAGGCGUAUGUGCAGACAUGAGGAUCACCCAUGUGUCGAAUUU”, the “apparent Kd” value came out at 17.8 nM under setting [3] and 14.7 nM under setting [4]. In the case of “GCGACACUCACGGCCGCCACUGAUUAGCCCAGUAUGGAGCCCACACAUGAGGAUCACCCAUGUCACAGGACCGGGUGGGUCUAUU”, the “apparent Kd” value by setting is: under setting [5], 25.8 nM; under setting [6], 26.8 nM. For the sequence “ACUCCACAUGAGGAUCACCCAUGUUAUAAGUAGGUAGGAUAUCACACAAACUUACAUGGAUGAGAAGGACCGGUCC”, the “apparent Kd” value runs as follows: under setting [1], 328 nM; under setting [2], 210 nM. Consider “GUAGAGUCAGGAUAUGUCAACUGCUCUGUAAAGCUUGGUCGACAGAAGGGACAUGAGGAUCACCCAUGUGAAGG”, for which the “apparent Kd” value runs as follows: under setting [3], 34.1 nM; under setting [4], 56.5 nM. The like results for “CGUAUACAUGAGGAUCACCCAUGUACUCCCGUGUAAGGCGAGAAGGAUAUGUUCCCGGCUACUUAACAGAAGGUCUUGGCGCUU” were, in that order, 14.9 nM and 11.2 nM. In the case of “AUUAACAUGAGGAUCACCCAUGUUUGUCUCCGAGGACCGGUACGGCCGCCACUCGCAGGUUGGAGUCGCUAUAUGGGCGUUCACU”, the “apparent Kd” value reads like this: under setting [5], 44.6 nM; under setting [6], 34.9 nM. For the sequence “CACGAUCGUGAAGGAUAUCGACAUGAGGAUCACCCAUGUUACUCUUACAUCUAUGGUUCAAGUGCCGAGAAGGUCACAGAGGCA”, the “apparent Kd” value was found to be 13.8 nM under setting [3] and 18 nM under setting [4]. The like results for “UGAUCUGGCGGAGGAUAUAUGCCAGUAAAACUGAUAGAAGGCCGUGAUAUAACAUGAGGAUCACCCAUGUGAGCUCCUUAGCGA” were, in that order, 20.5 nM and 18.1 nM. For “ACGGCAUGGAAGAAGGAGUACAUGAGGAUCACCCAUGUAGGGUAGCGCGUCCACAUCCAAUAAGACUAGGAUAUUCUUGCAGAU” the same measures were 39.8 nM and 83.2 nM.

With “CAUCAGGGAUCAGGAUAUACAAUGGGUACAUGAGGAUCACCCAUGUAGACGCCAACACUGUCAUUGUAGAAGGGAUUGAGCGAA”, the “apparent Kd” value by setting is: under setting [1], 55.1 nM; under setting [2], 29.8 nM. Turning to “GGAUCGCUCUACAUGAGGAUCACCCAUGUGACUGAGCUAGAUAGAAGGAGAUGGCGAAAUACUUUCUAGGAUAUAUUGUAGCUA”, the “apparent Kd” value worked out at 8.05 nM under setting [3] and 8.08 nM under setting [4]. The like results for “ACUCAUGCAAAGGAUAUAACAGUUACAGACUGAUUAGAAGGUUGGACAUGAGGAUCACCCAUGUACGACGCGGU” were, in that order, 9.13 nM and 28.4 nM.
